Compound activity as filed in PubChem.
Apaf-1 inh: blocks human Apaf-1 apoptosome activity; 0.71% of 330,000 active; inhibition, % at 20 µM; O14727; reconstituted apoptosome caspase-3 activity, DEVD-Rh110 fluorescence; active = inhibition of at least 40% at 20 µM;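 note: plate controls were DMSO wells for no effect and DEVD-CHO caspase inhibitor wells for full effect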
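detection = Rh110 fluorescence intensity | test system = biochemical Apaf-1 apoptosome reconstitution | also added = cytochrome c and DEVD-Rh110 substrate | schedule = 30 min plus 50 min, RT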
MEKK2wt PB1 HTS: raises or lowers MEK5 binding to wildtype human MEKK2 PB1 domain. AID 1531. binding response (% of control), % at 10 µM. bead flow cytometry, Alexa488-MEK5 binding to MEKK2 WT; actives lie on both sides. 1.1% of 290,000 active; in the data active = binding response below about 67% or above about 130%; inconclusive = no clear call, values can overlap the other calls; inactive = in between
PREPL inh: inhibits the human prolyl oligopeptidase-like enzyme; Q4J6C6; recombinant PREPL, fluorescence polarization activity-based probe; inhibition, % at 5.96 µM; 0.68% of 320,000 active; in the data active = inhibition above about 43%;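 note: 0% = enzyme with DMSO and 100% = wells lacking enzyme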
MEKK2 mut-MEK5: signal of MEK5 binding to mutant human MEKK2 PB1 domain | bead flow cytometry, Alexa488-MEK5 binding to MEKK2 mutant | percent response, % at 10 µM | 0.35% of 290,000 active; in the data active = percent response above about 24%, passing the limit was not always enough
UBC13 inh: blocks human UBC13 polyubiquitin chain formation | TR-FRET | P61088 | inhibition, % at 20 µM | 0.47% of 330,000 active | AID 485273; in the data active = inhibition above about 45%, passing the limit was not always enough; inconclusive = no clear call, values can overlap the other calls
MEKK3 PB1 HTS: raises or lowers MEK5 binding to the human MEKK3 PB1 domain; 1.4% of 290,000 active; AID 1529; binding response (% of control), % at 10 µM; Q99759; bead-based flow cytometry, Alexa488-MEK5 binding to MEKK3; actives lie on both sides; 0 = blocked by unlabeled MEK5, 100 = vehicle;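 active = binding response more than 3 SD above or below the average of its plate-row segment, actives on both sides; inconclusive = wells at one plate position flagged as instrument error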;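 note: Alexa488 bead fluorescence after subtracting the streptavidin-only scavenger bead signal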
Casp3 UBC13 ctr: caspase-3 inhibition (UBC13 counter-screen). shares compounds with UBC13 inh. Recombinant caspase-3, Caspase-Glo 3/7 luminescence, 60 min. inhibition, % at 20 µM. 4% of 1,400 active. AID 488856;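 active = mean inhibition across replicates above about 26%, limit read from the data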;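 note: plate controls were DMSO with caspase-3 for no effect and DMSO wells lacking enzyme for full effect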
UBC13 conf: human UBC13 polyubiquitin inhibition, confirmed; 68% of 1,400 active; UBC13 polyubiquitination, TR-FRET, biochemical; inhibition, % at 10 µM; shares compounds with UBC13 inh; in the data active = inhibition above about 45%; inconclusive = no clear call, values can overlap the other calls
Apaf-1 inh conf: confirmation of Apaf-1 inhibitors; shares compounds with Apaf-1 inh; reconstituted apoptosome, caspase-3 DEVD-Rh110 fluorescence; inhibition, % at 20 µM; 25% of 1,800 active;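 active = mean inhibition of at least 40% at 20 µM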;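 note: plate controls were DMSO wells for no effect and DEVD-CHO caspase inhibitor control wells for full effect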
Rh110 quench: Rh110 signal interference in Apaf-1 inhibitor counter-screen. 1,800 tested, under 10 active. activation (fluorescence interference), % at 20 µM. AID 504615. Rh110 fluorescence interference, quenched caspase reaction. shares compounds with Apaf-1 inh;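 active = signal rise of 40% or more at 20 µM, treated as a fluorescence artifact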
Apaf1 inh interf: Apaf-1 inhibitor counter-screen fluorescence artifact. shares compounds with Apaf-1 inh. 460 tested, under 10 active. fluorescence interference counterscreen, Apaf-1 assay format. IC50, µM; call rule not given here
* hit, by the source's call; ? = inconclusive; . = no result shown; ! = not confirmed by another sample. The list is not random: actives were taken first. Their share in the collection is about 3.1%.

SMILES	Apaf-1 inh	MEKK2wt PB1 HTS	PREPL inh	MEKK2 mut-MEK5	UBC13 inh	MEKK3 PB1 HTS	Casp3 UBC13 ctr	UBC13 conf	others
COC(=O)[C@]1(C)C[C@H]1[C@H](NP(=O)(c1ccccc1)c1ccccc1)c1ccccc1	2	95	-3	1	-6	104	.	.
CCCCn1c(=O)c(C(=O)Nc2ccsc2C(=O)OC)c(O)c2ccccc21	-3	89	-6	-5	0	89	.	.
NCCc1ccc(OCc2ccccc2)c(OCc2ccccc2)c1	46*	.	9	.	60*	.	0	59*	Apaf-1 inh conf=2;Rh110 quench=1
CCN1CCC(NCC2CCCCC2)CC1	7	117	-3	12	-5	109	.	.
O=c1c2cc(Br)ccc2[nH]c(=S)n1-c1ccccc1	-21	80	3	-13	46*	91	-4	?
COC(=O)C1=C(c2ccc3ccccc3c2)C[C@@H]2CC[C@H]1N2C(=O)NC(C)C	6	.	-7	.	-2	.	.	.
C=CCn1c(O)c(C(C)=O)c(=O)[nH]c1=O (tested in a mixture with another compound)	-6	102	0	12	3	105	.	.
COC(=O)C1=C(c2ccc(Cl)c(C(F)(F)F)c2)C[C@@H]2CC[C@H]1N2C(=O)NCCOc1ccc(OC)cc1	40*	.	7	.	-5	.	.	.	Apaf-1 inh conf=19;Rh110 quench=5
Cc1ccc2c(c1)C1C[N+](C)(CC(=O)c3ccc(Cl)cc3Cl)CCC1N2C(=O)c1ccc(F)cc1 (centres undefined)	39	.	20	.	47*	.	5	49*
CN1[C@@H]2CC[C@H]1CC(OC1c3ccccc3CCc3ccccc31)C2 (some centres undefined)	23	.	22	.	58*	.	-2	37
COC1=C(C)C(=O)O[C@]12C(=O)C(C)=C1CCCCN3[C@H]([C@@H]4C[C@H](C)C(=O)O4)CC[C@]132	0	.	-2	.	8	.	.	.
O=P1(NCCCn2cc[n+](Cc3nc4ccccc4[nH]3)c2)C=C(c2ccccc2)OC(c2ccccc2)=C1	2	134	-42	10	9	100	.	.
CC(=O)N1N=C(c2c(O)n(C)c(=O)n(C)c2=O)CC1c1ccccc1 (centres undefined)	-15	100	0	5	51*	99	2	22
CN1CCN(c2ccc(N)c(N3CCN(C)CC3)c2)CC1	18	116	4	6	49*	105	1	78*
O=c1c2ccccc2[nH]c(=S)n1-c1ccc(Br)cc1	0	92	0	-7	17	100	.	.
O=[N+]([O-])c1ccc(NCc2ccc(Cl)cc2)c2ccncc12	79*	93	35	5	-29	97	.	.	Apaf-1 inh conf=12;Rh110 quench=-3
CN1C(=O)c2ccccc2NC(=O)[C@]12O[C@@H]2c1ccccc1	-5	109	-4	9	6	109	.	.
COc1ccc(O)c2c(=O)c3c(OC)cc4c(c3oc12)C1C=COC1O4 (centres undefined)	-3	99	13	2	.	91	-4	.
Clc1ccc(CCC(Cn2ccnc2)Sc2c(Cl)cccc2Cl)cc1 (centres undefined)	24	.	2	.	48*	.	-5	34
CCCCCCCCCCCCCCCC[N+](C)(C)C	85*	.	26	.	90*	.	8	84*	Apaf-1 inh conf=46*;Rh110 quench=15;Apaf1 inh interf=>100
Fc1ccccc1CNC1CN2CCC1CC2 (centres undefined)	-23	93	0	-7	13	99	.	.
COc1ccc(C)cc1NC1=NCCCS1	-17	.	1	.	4	.	.	.
Cc1ccc2[nH]c(=S)n(-c3cccnc3)c(=O)c2c1	-5	97	12	-1	50*	97	-2	?
Cc1ccc2c(c1)C1CN(C)CCC1N2C(=O)/C(C#N)=C/c1ccc2c(c1)OCO2 (centres undefined)	-10	113	1	5	46*	102	1	56*
O=C(C(=O)N1CCOCC1)c1cn(Cc2ccccc2)c2ccccc12	-4	86	43	-12	45*	96	0	37
SMILES	Apaf-1 inh	MEKK2wt PB1 HTS	PREPL inh	MEKK2 mut-MEK5	UBC13 inh	MEKK3 PB1 HTS	Casp3 UBC13 ctr	UBC13 conf	others
Cc1nc2ccccc2c(=O)n1/N=C/c1cc(Br)cc(Br)c1O	-6	.	19	.	-8	.	.	.
O=C(C(=O)N1CCOCC1)c1cn(CCCOc2ccccc2)c2ccccc12	7	103	18	-1	29	104	.	.
O=[N+]([O-])c1ccc(NCc2ccccc2)c2nonc12	35	98	38	-1	-442	110	.	.
COc1ccc(CCNCc2sccc2C)cc1	2	112	-29	9	-8	104	.	.
Ic1ccccc1CN[C@@H]1C2CCN(CC2)[C@@H]1C(c1ccccc1)c1ccccc1	50*	.	42	.	49*	.	-3	28	Apaf-1 inh conf=13;Rh110 quench=5
COC(=O)C1=C(c2c(C)noc2C)C[C@@H]2CC[C@H]1N2C(=O)N1CCc2cc(OC)c(OC)cc2C1	1	.	11	.	7	.	.	.
COC(=O)C1=C(c2ccc(F)cc2OCc2ccccc2)C[C@@H]2CC[C@H]1N2C(=O)NC1CCN(Cc2ccccc2)CC1	53*	.	27	.	51*	.	-3	38	Apaf-1 inh conf=9;Rh110 quench=-4
O=c1c2ccccc2[nH]c(=S)n1-c1cccnc1	-7	99	-4	-5	23	99	.	.
C#CCOc1ccc2c(c1)c(C(C)=O)c(C)n2Cc1ccccc1	-3	95	5	-5	9	98	.	.
COC(=O)C1=C(c2ccc(OC(F)(F)F)cc2)C[C@@H]2CC[C@H]1N2C(=O)NC1CC1	5	.	6	.	-12	.	.	.
COc1cc2c(cc1O)[C@@H]1Cc3ccc(OC)c(O)c3CN1CC2	93*	.	10	.	-30	.	.	.	Apaf-1 inh conf=58*;Rh110 quench=-4;Apaf1 inh interf=>100
COCCCn1c(N)c(C(=O)NCc2ccco2)c2nc3ccccc3nc21	95*	90	6	-21	-18	86	.	.	Apaf-1 inh conf=19;Rh110 quench=7
Cc1cccc(N2CCc3c2nc2ccccc2c3N)c1	7	111	29	8	62*!	106	0	47*
